# Assay outcomes: PubChem, several laboratories
# An excerpt weighted towards active compounds, which were near 4.2% of everything screened.
# SENP1 FRET inh = inhibitors of human SENP1 SUMO protease catalytic domain; recombinant SENP1 catalytic domain, CyPet-SUMO1-YPet FRET cleavage; inhibition, % at 10 µM; 360,000 tested, 0.21% active; AID 624204;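 active means inhibition at least 30% at 10 µM, raw YFP signal under a set limit, fluorescence ratio 0.5 to 1.5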;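 further: 0% = enzyme with DMSO and 100% = no enzyme wells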
#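 Material – human SENP1 catalytic domain · Input – SENP1 enzyme, 20 pM final · Compound dosing – single concentration of 10 µM compound, 0.5% DMSO final · Timing – enzyme reaction for 50 min at room temperature, dark · Measured by – FRET fluorescence in CFP and YFP emission channels · Control set – no-enzyme wells low, DMSO-plus-enzyme wells high control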
# FXN GAA850 act = activators of GAA850 frataxin (FXN) promoter; HEK293 lucGAA850 FXN promoter luciferase reporter, 24 h; percent of 10 µM SAHA response; activation, % at 6 µM; 360,000 tested, 0.56% active; AID 540364;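 active means activation above the average of all compounds screened plus 3 SD, cutoff fixed separately per campaign, cut at about 7.5% in these data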;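 further: 0% = DMSO wells and 100% = 10 µM SAHA wells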
# HDAC3 inh = blocks human histone deacetylase 3; O15379; 320,000 tested, 0.15% active; recombinant HDAC3, fluorogenic peptide/trypsin coupled, fluorescence; inhibition, % at 8.3 µM; in the data active means inhibition above about 26%, passing the limit was not always enough
# Target sequence (O15379 whole entry, looked up): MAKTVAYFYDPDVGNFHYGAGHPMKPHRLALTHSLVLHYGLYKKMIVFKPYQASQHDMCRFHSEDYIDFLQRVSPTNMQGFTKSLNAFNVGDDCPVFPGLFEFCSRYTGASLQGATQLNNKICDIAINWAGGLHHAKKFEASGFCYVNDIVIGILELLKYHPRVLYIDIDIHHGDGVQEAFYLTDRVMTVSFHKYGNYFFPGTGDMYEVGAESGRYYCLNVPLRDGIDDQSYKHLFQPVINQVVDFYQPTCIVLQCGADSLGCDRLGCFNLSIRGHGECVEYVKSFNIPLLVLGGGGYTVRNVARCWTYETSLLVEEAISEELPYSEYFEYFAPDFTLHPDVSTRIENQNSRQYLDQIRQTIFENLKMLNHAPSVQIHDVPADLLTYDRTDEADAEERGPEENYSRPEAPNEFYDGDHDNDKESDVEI
# Fh CTSL1 inh = blocks F. hepatica cathepsin L1 in PFM18AAP counter-screen. recombinant F. hepatica cathepsin L1, Z-Leu-Arg-MCA fluorescence. inhibition, % at 5.96 µM. 300,000 tested, 0.49% active. AID 1906;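 active means inhibition above the mean of all tested compounds plus 3 SD, set per screening campaign, cut at about 17% in these data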;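 further: 0% = plate median of test compound wells and 100% = 1 µM Z-Phe-Ala-diazomethylketone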
# AHR act = activates the human aryl hydrocarbon receptor | activation, % at 5 µM | AHR-responsive luciferase reporter cells, luminescence | 320,000 tested, 2.5% active | P35869; in the data active means activation above about 47%;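 further: 0% = vehicle wells and 100% = reference agonist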
# M18AAP inhibitor = blocks P. falciparum M18 aspartyl aminopeptidase. recombinant PfM18AAP, H-Glu-NHMec fluorogenic cleavage. inhibition, % at 7.35 µM. 290,000 tested, 1.2% active;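 active means inhibition above the campaign mean inhibition over all tested compounds plus 3 SD, cut at about 28% in these data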;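 further: 0% = plate median of test compound wells and 100% = 2 mM ZnCl2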
# An asterisk follows results filed as active; ? = inconclusive; . = no result shown.
SMILES,SENP1 FRET inh,FXN GAA850 act,HDAC3 inh,Fh CTSL1 inh,AHR act,M18AAP inhibitor
CC(C)C[C@H](N)c1nnc(S(=O)(=O)Cc2cccc(F)c2)o1,2.0,3.0,5.9,72.3*,0.1,-18.1
O=C(COc1ccccc1)Nc1nc(-c2cccnc2)cs1,-13.9,0.8,0.6,.,54.9*,.
Cc1nc(SCC(=O)NCc2ccc3c(c2)OCO3)c(C#N)c2c1CCCC2,7.1,0.1,3.8,20.8*,24.3,0.2
COc1ccc(C)cc1NC(=O)C(OC(=O)c1cnccn1)c1ccccc1 (stereo unspecified),1.2,2.0,-4.9,-30.3,32.2,.
CCOCCCn1c(SCC(=O)NCc2ccc3c(c2)OCO3)nc2ccccc2c1=O,2.2,1.2,-1.4,0.3,70.3*,-6.5
Cn1c(N)c(C(=O)c2ccc(Cl)cc2)c(=O)n(C)c1=O,2.2,1.1,0.9,1.1,7.7,-5.8
Cc1nc(NC(=O)CC(C)C)sc1-c1csc(Nc2ccc(Cl)cc2Cl)n1,-23.2,1.5,3.4,-0.6,60.5*,-2.5
O=C(N/N=C/c1cccc(OC2CSC2)c1)c1ccccc1O,-0.1,2.3,-6.7,5.5,37.3,1.4
COc1ccc2oc(C(=O)Nc3nccs3)c(C)c2c1,-12.9,2.4,-1.1,1.1,77.1*,.
Cc1ccc(-c2nc3ccccc3c(=O)n2N)cc1,1.0,0.0,14.3,-2.3,35.8,4.1
CCCCn1c(N)c(N(CC(C)C)C(=O)C2CCCN(C(=O)c3ccc(Cl)cc3)C2)c(=O)[nH]c1=O (stereo unspecified),2.3,-0.3,0.8,-1.9,0.3,.
CC(/C=N/n1cnnc1)=C\c1ccccc1,2.6,0.0,0.0,4.3,0.0,6.3
C=CCn1c(SCC(=O)Nc2cc(C)on2)nnc1-c1ccncc1,-0.1,1.7,.,.,.,.
CC(=NNC(=O)c1ccncc1)c1ccc2ccccc2c1O,-25.2,-7.1,.,.,.,.
CCCCCCC(=O)Nc1nc(C)c(-c2csc(Nc3ccc(Cl)cc3)n2)s1,-14.7,-0.7,-3.7,1.5,62.2*,0.4
CCOC(=O)c1c(C)oc2c1c(CN1CCN(C(=O)OCC)CC1)c(O)c1ccccc12,-7.3,1.5,.,3.1,49.8*,4.6
CCn1c2ccccc2c2cc(NC(=O)COC(=O)c3ccc(O)cc3)ccc21,-0.9,1.1,3.5,-1.1,39.6,.
O=C1CC(c2ccccc2)Cc2nc(NC3CC3)ncc21 (stereo unspecified),0.4,3.8,4.1,1.0,1.6,-2.0
CCN(CC)c1ccc(/C=N/N=C(c2ccccc2)c2ccccc2)c(O)c1,-26.4,3.2,4.5,-2.5,12.2,-2.1
COc1ccc(NC(=O)c2cccc3ccccc23)cc1,1.4,-0.7,1.8,-1.0,51.6*,-9.7
O=C(Nc1nnc(S(=O)(=O)N2CCCC2)s1)c1ccccc1Br,-0.5,-1.7,0.2,80.6*,-0.7,2.3
CCN(CC)CCNC(=O)c1ccc2c(c1NCCO)C(=O)c1ccccc1C2=O,4.5,-6.7,1.1,10.1,-12.4,-1.3
CCOc1ccc(S(=O)(=O)N2CCN(CCNS(=O)(=O)c3ccc(C)cc3)CC2)cc1,2.7,-0.3,.,.,.,.
Cc1cc(C)n(Cc2ccc(C(=O)Nc3cccc(Br)c3)o2)n1,0.7,2.1,2.4,-0.9,73.8*,9.1
COc1ccc2c(C)cc(N3CCOCC3)nc2c1,0.7,3.1,?,2.5,5.0,1.8
SMILES,SENP1 FRET inh,FXN GAA850 act,HDAC3 inh,Fh CTSL1 inh,AHR act,M18AAP inhibitor
COc1ccc2nc(C)cc(NCc3ccc(F)cc3)c2c1,-13.8,-3.8,0.4,0.8,21.1,1.3
Cc1nn(Cc2ccccc2Cl)c2sc(C(=O)NCCCn3ccnc3)cc12,-1.0,0.7,0.9,-0.5,49.5*,0.8
C#CCOc1nc(Nc2cccc([N+](=O)[O-])c2)nc(OCC#C)n1,1.9,1.4,-10.4,-6.2,52.3*,3.0
COc1ccc(CNC(=O)c2ccc3ccccc3n2)cc1,0.0,1.7,-1.9,-2.4,13.3,-4.1
Cc1cccc(C)c1NC(=O)C1CCCN1S(=O)(=O)c1ccc(-c2ccc(=O)[nH]n2)s1 (stereo unspecified),1.0,0.1,-7.3,28.1*,8.8,2.0
O=C(CSc1nc2ncc(Cl)cc2[nH]1)c1c[nH]c2ccccc12,-4.0,4.9,?,-3.8,60.2*,-3.5
